Data: ChEMBL document CHEMBL3808334, “Synthesis and in vitro evaluation of novel triazine analogues as anticancer agents and their interaction studies with bovine serum albumin” (Eur J Med Chem, 2016)

How the values were obtained:
[1] = Growth inhibition of human colon cancer cells incubated for 48 hrs by sulforhodamine B assay; type: functional; conditions: Cancer cell lines; for CC50: read-out: LC50 (the source's name)
NCI-H322M = experiment: Growth inhibition of human NCI-H322M cells incubated for 48 hrs by sulforhodamine B assay; type: functional
In short: (§1)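 Cells were plated at 5,000–40,000 per well according to doubling time and preincubated 24 h at 37 °C in 5% CO2; time-zero plates were then TCA-fixed. Five concentrations (10-fold or ½-log dilutions, DMSO stock) were incubated 48 h. Cells were TCA-fixed, stained with 0.4% SRB and read at 515 nm. GI50 was taken where [(Ti−Tz)/(C−Tz)]×100 = 50.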

[2] = Growth inhibition of human OVCAR3 cells assessed as cell growth at 10 uM incubated for 48 hrs by sulforhodamine B assay; type: functional; conditions: OVCAR-3, 48 h, read-out: Activity
SN12C = experiment: Growth inhibition of human SN12C cells assessed as cell growth at 10^-8 M incubated for 48 hrs by sulforhodamine B assay; type: functional; conditions: read-out: Activity
M14 [3] = experiment: Growth inhibition of human M14 cells assessed as cell growth at 10 uM incubated for 48 hrs by sulforhodamine B assay; type: functional; conditions: M14, 48 h, read-out: Activity
[4] = Growth inhibition of human HL-60(TB) cells assessed as cell growth at 10^-4 M incubated for 48 hrs by sulforhodamine B assay; type: functional; conditions: HL-60, 48 h, read-out: Activity
In short: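 Cells plated at 5,000–40,000/well according to doubling time and preincubated 24 h at 37 °C, 5% CO₂, with time-zero plates TCA-fixed. Drugs were kept as DMSO concentrates at 400× the top concentration and diluted in medium with 50 µg/ml gentamicin. Five 10-fold or ½-log dilutions were run for 48 h, followed by SRB staining and A515. Percent growth = (Ti−Tz)/(C−Tz)×100, or (Ti−Tz)/Tz×100 when Ti<Tz.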

SK-MEL-5 = experiment: Growth inhibition of human SK-MEL-5 cells assessed as cell growth at 10^-5 M incubated for 48 hrs by sulforhodamine B assay; type: functional; conditions: SK-MEL-5, 48 h, read-out: Activity
[5] = Growth inhibition of human UACC62 cells assessed as cell growth at 10^-8 M incubated for 48 hrs by sulforhodamine B assay; type: functional; conditions: UACC-62, 48 h, read-out: Activity
[6] = Growth inhibition of human HCC2998 cells assessed as cell growth at 10^-4 M incubated for 48 hrs by sulforhodamine B assay; type: functional; conditions: HCC 2998, 48 h, read-out: Activity
[7] = Growth inhibition of human SNB19 cells incubated for 48 hrs by sulforhodamine B assay; type: functional; conditions: SNB-19, 48 h; in short: as §1
[8] = Growth inhibition of human PC3 cells assessed as cell growth at 10^-7 M incubated for 48 hrs by sulforhodamine B assay; type: functional; conditions: PC-3, 48 h, read-out: Activity
T47D [9] = experiment: Growth inhibition of human T47D cells assessed as cell growth at 10 uM incubated for 48 hrs by sulforhodamine B assay; type: functional; conditions: read-out: Activity
T47D [10] = experiment: Growth inhibition of human T47D cells assessed as cell growth at 10^-7 M incubated for 48 hrs by sulforhodamine B assay; type: functional; conditions: read-out: Activity
[11] = Growth inhibition of human HCT15 cells assessed as cell growth at 10^-7 M incubated for 48 hrs by sulforhodamine B assay; type: functional; conditions: HCT-15, 48 h, read-out: Activity
In short: (§2)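 Cells seeded at 5,000–40,000/well according to doubling time and preincubated 24 h at 37 °C, 5% CO2. Time-zero plates were TCA-fixed. DMSO concentrate was diluted in medium with 50 µg/ml gentamicin to give five concentrations (10-fold or ½ log steps), then exposed 48 h. Cells were TCA-fixed, stained with 0.4% SRB and read at 515 nm. Percent growth was taken against time-zero and control; GI50, TGI and LC50 derived.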

Albumin = Albumin (Bos taurus, UniProt P02769); experiment: Binding affinity to bovine serum albumin assessed as enhancement in emission spectra up to 20 uM by fluorescence spectroscopic analysis relative to control; type: ADME; conditions: cattle, isolated protein
In short: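 Fluorescence titration of 10 µM BSA in 0.1 M phosphate buffer pH 7.4 with compound at 0–20 µM, diluted from DMSO stocks. Excitation 280 nm, slit 10 nm, 1 cm quartz cell, 300 K. Changes in the 350 nm Trp emission, new bands near 370–373 nm and isoemissive points are read against BSA alone.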

[12] = Growth inhibition of human Caki1 cells assessed as cell growth at 10^-8 M incubated for 48 hrs by sulforhodamine B assay; type: functional; conditions: CAKI-1, 48 h, read-out: Activity; in short: as §2
T47D [13] = experiment: Growth inhibition of human T47D cells assessed as cell growth at 10^-8 M incubated for 48 hrs by sulforhodamine B assay; type: functional; conditions: read-out: Activity
[14] = Growth inhibition of human UO31 cells assessed as cell growth at 10^-6 M incubated for 48 hrs by sulforhodamine B assay; type: functional; conditions: UO-31, 48 h, read-out: Activity
M14 [15] = experiment: Growth inhibition of human M14 cells incubated for 48 hrs by sulforhodamine B assay; type: functional; conditions: M14, 48 h; in short: as §1
U-251 = experiment: Growth inhibition of human U251 cells assessed as cell growth at 10^-4 M incubated for 48 hrs by sulforhodamine B assay; type: functional; conditions: U-251, 48 h, read-out: Activity
HT-29 = experiment: Growth inhibition of human HT-29 cells assessed as cell growth at 10^-4 M incubated for 48 hrs by sulforhodamine B assay; type: functional; conditions: HT-29, 48 h, read-out: Activity
NCI-H460 = experiment: Growth inhibition of human NCI-H460 cells assessed as cell growth at 10^-6 M incubated for 48 hrs by sulforhodamine B assay; type: functional; conditions: NCI-H460, 48 h, read-out: Activity
[16] = Growth inhibition of human Hs 578T cells incubated for 48 hrs by sulforhodamine B assay; type: functional; in short: as §1
[17] = Growth inhibition of human SKOV3 cells assessed as cell growth at 10 uM incubated for 48 hrs by sulforhodamine B assay; type: functional; conditions: SK-OV-3, 48 h, read-out: Activity
MDA-MB-231 = experiment: Growth inhibition of human MDA-MB-231 cells assessed as cell growth at 10^-4 M incubated for 48 hrs by sulforhodamine B assay; type: functional; conditions: MDA-MB-231, 48 h, read-out: Activity
NCI-H23 = experiment: Growth inhibition of human NCI-H23 cells assessed as cell growth at 10^-5 M incubated for 48 hrs by sulforhodamine B assay; type: functional; conditions: NCI-H23, 48 h, read-out: Activity
[18] = read-out: LC50 (the source's name)
[19] = read-out: pLC50 (the source's name) (converted)

Chain of Albumin (P02769 whole entry): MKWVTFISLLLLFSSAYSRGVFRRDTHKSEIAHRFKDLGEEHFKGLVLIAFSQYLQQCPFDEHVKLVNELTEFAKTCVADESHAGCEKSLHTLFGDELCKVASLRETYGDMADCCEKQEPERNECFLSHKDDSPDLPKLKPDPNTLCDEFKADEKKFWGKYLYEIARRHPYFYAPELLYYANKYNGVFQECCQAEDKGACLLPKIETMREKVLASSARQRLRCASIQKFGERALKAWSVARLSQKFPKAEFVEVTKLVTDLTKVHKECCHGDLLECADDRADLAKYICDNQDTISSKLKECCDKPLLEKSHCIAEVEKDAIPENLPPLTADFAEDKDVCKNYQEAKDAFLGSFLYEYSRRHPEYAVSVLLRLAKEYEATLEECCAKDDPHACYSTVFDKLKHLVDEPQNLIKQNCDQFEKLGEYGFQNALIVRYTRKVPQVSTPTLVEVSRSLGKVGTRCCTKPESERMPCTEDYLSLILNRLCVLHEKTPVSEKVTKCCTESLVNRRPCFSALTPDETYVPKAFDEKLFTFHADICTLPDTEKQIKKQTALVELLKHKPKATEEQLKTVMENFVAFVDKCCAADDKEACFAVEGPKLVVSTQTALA

Clc1ccc(-c2nc(Nc3ccc(-c4nc5ccccc5[nH]4)cc3)nc(N3CCOCC3)n2)cc1
GI50 [1]: 0.26 µM
TGI [1]: 0.69 µM
CC50 [1]: 2.75 µM
GI50 (NCI-H322M; read-out: GI50): 0.303 µM
TGI (NCI-H322M; read-out: TGI): 1.07 µM
GI50 (NCI-H322M; read-out: pGI50 (converted)): 0.302 µM
TGI (NCI-H322M; read-out: pTGI (converted)): 1.07 µM
growth at 10 µM [2]: -95.6%
growth at 0.01 µM (SN12C): 95%
growth at 10 µM (M14 [3]): -82.6%
growth at 100 µM [4]: -45%
growth at 10 µM (SK-MEL-5): -94%
growth at 0.01 µM [5]: 94%
growth at 100 µM [6]: 2%
GI50 ([7]; read-out: GI50): 0.379 µM
GI50 ([7]; read-out: pGI50 (converted)): 0.38 µM
growth at 0.1 µM [8]: 101%
growth at 10 µM (T47D [9]): -64.8%
growth at 0.1 µM (T47D [10]): 92%
growth at 0.1 µM [11]: 91%
Activity (Albumin): 49.1%
growth at 0.01 µM [12]: 89%
growth at 0.01 µM (T47D [13]): 99%
growth at 1 µM [14]: 80%
GI50 (M14 [15]; read-out: GI50): 0.37 µM
TGI (M14 [15]; read-out: TGI): 1.48 µM
GI50 (M14 [15]; read-out: pGI50 (converted)): 0.372 µM
TGI (M14 [15]; read-out: pTGI (converted)): 1.48 µM
growth at 100 µM (U-251): -44%
growth at 100 µM (HT-29): -42%
growth at 1 µM (NCI-H460): -45%
GI50 ([16]; read-out: GI50): 0.7 µM
CC50 [16, 18]: > 100 µM
TGI ([16]; read-out: TGI): 3.02 µM
GI50 ([16]; read-out: pGI50 (converted)): 0.708 µM
CC50 [16, 19]: > 100 µM
TGI ([16]; read-out: pTGI (converted)): 3.02 µM
growth at 10 µM [17]: -89.9%
growth at 100 µM (MDA-MB-231): -22%
growth at 10 µM (NCI-H23): -66%

c1ccc2[nH]c(-c3ccc(Nc4nc(N5CCCCC5)nc(N5CCOCC5)n4)cc3)nc2c1
GI50 [1]: 2.43 µM
TGI [1]: 5.52 µM
CC50 [1]: 30.2 µM
GI50 (NCI-H322M; read-out: GI50): 4.72 µM
CC50 (NCI-H322M; [18]): > 100 µM
TGI (NCI-H322M; read-out: TGI): > 100 µM
GI50 (NCI-H322M; read-out: pGI50 (converted)): 4.68 µM
CC50 (NCI-H322M; [19]): > 100 µM
TGI (NCI-H322M; read-out: pTGI (converted)): > 100 µM
growth at 10 µM [2]: 10.9%
growth at 0.01 µM (SN12C): 95%
growth at 10 µM (M14 [3]): -24.5%
growth at 100 µM [4]: -22%
growth at 10 µM (SK-MEL-5): -90%
growth at 0.01 µM [5]: 96%
GI50 ([7]; read-out: GI50): 3.73 µM
CC50 [7, 18]: > 100 µM
TGI ([7]; read-out: TGI): 81.9 µM
GI50 ([7]; read-out: pGI50 (converted)): 3.72 µM
CC50 [7, 19]: > 100 µM
TGI ([7]; read-out: pTGI (converted)): 81.3 µM
growth at 0.1 µM [8]: 98%
growth at 10 µM (T47D [9]): 23.4%
growth at 0.1 µM (T47D [10]): 94%
growth at 0.1 µM [11]: 92%
Activity (Albumin): 49.74%
growth at 0.01 µM [12]: 90%
growth at 0.01 µM (T47D [13]): 93%
growth at 1 µM [14]: 87%
GI50 (M14 [15]; read-out: GI50): 2.05 µM
CC50 (M14 [15]; [18]): 15.6 µM
TGI (M14 [15]; read-out: TGI): 4.72 µM
GI50 (M14 [15]; read-out: pGI50 (converted)): 2.04 µM
CC50 (M14 [15]; [19]): 15.5 µM
TGI (M14 [15]; read-out: pTGI (converted)): 4.68 µM
growth at 100 µM (U-251): -56%
growth at 100 µM (HT-29): -46%
growth at 1 µM (NCI-H460): 98%
GI50 ([16]; read-out: GI50): 2.56 µM
CC50 [16, 18]: > 100 µM
TGI ([16]; read-out: TGI): 8.61 µM
GI50 ([16]; read-out: pGI50 (converted)): 2.57 µM
CC50 [16, 19]: > 100 µM
TGI ([16]; read-out: pTGI (converted)): 8.51 µM
growth at 10 µM [17]: 22.5%
growth at 100 µM (MDA-MB-231): -16%
growth at 10 µM (NCI-H23): 6%
